ChEMBL document CHEMBL1221274, “Discovery and expanded SAR of 4,4-disubstituted quinazolin-2-ones as potent T-type calcium channel antagonists” (Bioorg Med Chem Lett, 2010)
One block for each compound: values may come before it. Calls of active or inactive are those of the source. The calls are words filed in the database; no cut-off is given here.

Columns and labels:
[1] = molecular target: Voltage-dependent T-type calcium channel subunit alpha-1I (Homo sapiens) (UniProt Q9P0X4); assay: Antagonist activity at Cav3.3 alpha1i by depolarized FLIPR assay; assay type: functional
[2] = molecular target: T1, PXR (nuclear receptor subfamily 1 group I member 2) (Homo sapiens, UniProt O75469); assay: PXR activation relative to rifampicin at 10 uM; details: activation
T1 sequence (O75469 whole entry): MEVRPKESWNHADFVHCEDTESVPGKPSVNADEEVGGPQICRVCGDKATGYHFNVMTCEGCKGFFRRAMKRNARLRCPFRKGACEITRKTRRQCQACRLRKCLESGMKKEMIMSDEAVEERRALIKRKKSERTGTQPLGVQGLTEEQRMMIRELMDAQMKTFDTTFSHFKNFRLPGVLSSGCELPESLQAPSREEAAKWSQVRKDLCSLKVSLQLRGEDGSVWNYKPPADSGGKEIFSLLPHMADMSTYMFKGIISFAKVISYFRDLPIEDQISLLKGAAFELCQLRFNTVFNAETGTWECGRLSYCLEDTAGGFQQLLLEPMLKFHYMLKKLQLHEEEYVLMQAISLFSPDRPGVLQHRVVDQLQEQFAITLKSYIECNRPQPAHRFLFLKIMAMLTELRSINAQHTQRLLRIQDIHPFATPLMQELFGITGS

[3] = Metabolic stability in human liver microsome assessed as compound remaining after 60 mins; assay type: ADME; details: liver microsomes, read-out: Stability
Outline: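 Human liver microsomes (0.2 mg protein/mL) incubated with test compound at 1 µM plus NADPH cofactor at 37 °C for 30 or 60 min; percent parent compound remaining measured.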

[4] = molecular target: T2, Nuclear receptor subfamily 1 group I member 2 (Homo sapiens, UniProt O75469); assay: PXR activation relative to rifampicin at 10 uM; details: 10 µM
T2 sequence (O75469 whole entry): T1 sequence (O75469 whole entry)

[5] = molecular target: Voltage-dependent T-type calcium channel subunit alpha-1I (Homo sapiens) (UniProt Q9P0X4); assay: Antagonist activity at Cav3.3 alpha1i by hyperpolarized FLIPR assay; assay type: functional
[6] = Plasma protein binding in rat; assay type: ADME, cell-free; details: read-out: PPB (converted)
[7] = Plasma clearance in rat; assay type: ADME, organism-based
[8] = Half life in rat; assay type: ADME, organism-based; details: in vivo
[9] = molecular target: Cytochrome P450 3A4 (Homo sapiens, UniProt P08684); assay: Inhibition of CYP3A4; assay type: ADME; details: TDE = time-dependent effect
[10] = Volume of distribution at steady state in rat; assay type: ADME, organism-based; details: in vivo, read-out: Vdss
[11] = Plasma clearance in dog; assay type: ADME, organism-based, Canis lupus familiaris
[12] = Half life in dog; assay type: ADME, organism-based, Canis lupus familiaris; details: in vivo
[13] = Volume of distribution at steady state in dog; assay type: ADME, organism-based, Canis lupus familiaris; details: in vivo, read-out: Vdss
[14] = Oral bioavailability in rat; assay type: ADME, organism-based; details: in vivo
[15] = Plasma clearance in monkey; assay type: ADME, organism-based, Macaca mulatta; details: rhesus monkey
[16] = Half life in monkey; assay type: ADME, organism-based, Macaca mulatta; details: rhesus monkey, in vivo
[17] = Volume of distribution at steady state in monkey; assay type: ADME, organism-based, Macaca mulatta; details: rhesus monkey, in vivo; read-out: Vdss
[18] = Oral bioavailability in monkey; assay type: ADME, organism-based, Macaca mulatta; details: rhesus monkey, in vivo
[19] = system: Rattus norvegicus; assay: Antiepileptic activity in […] rat assessed as inhibition of total seizures at 10 mg/kg, po after 4 hrs; assay type: functional
Outline: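 Seizure suppression measured by EEG in WAG/Rij rats (absence epilepsy model) after oral dosing; total seizure time scored 4 h post dose and expressed as percent inhibition.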

[20] = system: Rattus norvegicus; assay: Effect on sleep-awake pattern in rat assessed as decrease in active awake at 10 mg/kg, po for 16 hrs; assay type: functional, organism-based; design: dose 10 mg/kg
Outline: (§1)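 Crossover rat study over seven days, n = 7 male rats. ECoG and EMG recorded for 16 h and scored as active wake, light sleep, delta sleep or REM, as minutes per 30 min bin (±SEM). Each time point compared by linear mixed-effects ANOVA.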

[21] = system: Rattus norvegicus; assay: Effect on sleep-awake pattern in rat assessed as decrease in REM sleep at 10 mg/kg, po for 16 hrs; assay type: functional, organism-based; design: dose 10 mg/kg; outline: as §1
[22] = system: Rattus norvegicus; assay: Effect on sleep-awake pattern in rat assessed as increase in delta sleep at 10 mg/kg, po for 16 hrs; assay type: functional, organism-based; design: dose 10 mg/kg; outline: as §1
[23] = species: Homo sapiens; assay: Plasma protein binding in human; details: read-out: PPB (converted)
[24] = species: Rattus norvegicus; assay: Effect on rat Pgp-mediated drug transport assessed as efflux ratio of permeability from basolateral to apical over apical to basolateral side
[25] = species: Homo sapiens; assay: Effect on human Pgp-mediated drug transport assessed as efflux ratio of permeability from basolateral to apical over apical to basolateral side

Voltage-dependent T-type calcium channel subunit alpha-1I (Homo sapiens), sequence (Q9P0X4 whole entry): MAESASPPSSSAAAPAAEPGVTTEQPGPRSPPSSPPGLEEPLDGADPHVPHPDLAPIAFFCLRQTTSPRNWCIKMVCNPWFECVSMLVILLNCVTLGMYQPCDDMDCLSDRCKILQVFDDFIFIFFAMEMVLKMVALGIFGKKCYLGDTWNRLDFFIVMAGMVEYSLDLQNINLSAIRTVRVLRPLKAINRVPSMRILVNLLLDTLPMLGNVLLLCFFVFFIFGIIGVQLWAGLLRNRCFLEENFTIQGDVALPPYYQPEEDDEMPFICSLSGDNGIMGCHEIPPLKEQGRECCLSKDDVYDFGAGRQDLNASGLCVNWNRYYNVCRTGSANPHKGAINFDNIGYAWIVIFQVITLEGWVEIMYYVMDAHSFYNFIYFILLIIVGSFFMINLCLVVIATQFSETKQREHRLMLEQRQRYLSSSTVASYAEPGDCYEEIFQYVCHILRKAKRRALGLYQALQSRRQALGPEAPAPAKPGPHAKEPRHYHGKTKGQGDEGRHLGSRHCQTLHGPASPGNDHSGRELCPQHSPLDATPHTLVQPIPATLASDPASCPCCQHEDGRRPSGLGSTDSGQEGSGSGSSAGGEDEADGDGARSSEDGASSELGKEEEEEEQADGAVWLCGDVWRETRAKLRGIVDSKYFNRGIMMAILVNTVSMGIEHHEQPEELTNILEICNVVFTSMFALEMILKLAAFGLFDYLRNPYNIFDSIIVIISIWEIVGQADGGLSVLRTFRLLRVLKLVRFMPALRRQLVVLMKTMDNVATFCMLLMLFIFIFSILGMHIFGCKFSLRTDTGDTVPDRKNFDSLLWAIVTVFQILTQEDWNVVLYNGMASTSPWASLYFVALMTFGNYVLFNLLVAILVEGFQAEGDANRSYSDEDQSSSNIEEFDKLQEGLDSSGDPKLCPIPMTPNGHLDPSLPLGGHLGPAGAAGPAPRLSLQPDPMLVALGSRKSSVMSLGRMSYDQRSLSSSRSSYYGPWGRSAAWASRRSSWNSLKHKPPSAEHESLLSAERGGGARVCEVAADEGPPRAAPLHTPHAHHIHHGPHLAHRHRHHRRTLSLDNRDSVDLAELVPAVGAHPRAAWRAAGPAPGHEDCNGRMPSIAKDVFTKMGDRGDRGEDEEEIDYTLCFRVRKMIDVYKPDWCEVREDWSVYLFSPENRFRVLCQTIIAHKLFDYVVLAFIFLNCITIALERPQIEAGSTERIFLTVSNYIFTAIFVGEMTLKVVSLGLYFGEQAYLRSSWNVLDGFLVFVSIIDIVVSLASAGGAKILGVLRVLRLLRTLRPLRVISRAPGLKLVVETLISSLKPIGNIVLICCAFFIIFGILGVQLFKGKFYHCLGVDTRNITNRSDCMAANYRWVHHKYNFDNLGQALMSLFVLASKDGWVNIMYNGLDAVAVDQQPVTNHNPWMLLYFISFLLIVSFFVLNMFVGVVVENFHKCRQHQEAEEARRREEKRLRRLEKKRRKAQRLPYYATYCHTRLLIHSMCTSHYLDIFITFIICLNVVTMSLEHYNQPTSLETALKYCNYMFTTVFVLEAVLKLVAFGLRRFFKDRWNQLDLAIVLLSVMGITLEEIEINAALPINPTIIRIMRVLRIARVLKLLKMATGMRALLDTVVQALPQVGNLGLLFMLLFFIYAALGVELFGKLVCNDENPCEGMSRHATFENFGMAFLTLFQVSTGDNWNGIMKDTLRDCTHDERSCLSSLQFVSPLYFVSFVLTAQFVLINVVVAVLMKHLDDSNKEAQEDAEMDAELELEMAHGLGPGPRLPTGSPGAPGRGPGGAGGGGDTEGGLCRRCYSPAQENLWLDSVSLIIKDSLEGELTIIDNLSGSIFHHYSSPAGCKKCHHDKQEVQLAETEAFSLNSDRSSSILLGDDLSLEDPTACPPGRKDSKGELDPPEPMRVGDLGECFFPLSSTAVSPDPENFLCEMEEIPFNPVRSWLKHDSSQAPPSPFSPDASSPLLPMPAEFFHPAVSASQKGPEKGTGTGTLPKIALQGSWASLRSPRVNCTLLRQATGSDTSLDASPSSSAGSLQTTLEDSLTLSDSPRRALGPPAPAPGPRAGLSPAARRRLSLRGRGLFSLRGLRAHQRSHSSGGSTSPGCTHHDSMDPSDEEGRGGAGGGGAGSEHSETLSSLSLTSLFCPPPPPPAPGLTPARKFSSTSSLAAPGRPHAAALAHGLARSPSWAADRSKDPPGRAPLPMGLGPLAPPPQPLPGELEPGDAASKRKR
Cytochrome P450 3A4, sequence (P08684 whole entry): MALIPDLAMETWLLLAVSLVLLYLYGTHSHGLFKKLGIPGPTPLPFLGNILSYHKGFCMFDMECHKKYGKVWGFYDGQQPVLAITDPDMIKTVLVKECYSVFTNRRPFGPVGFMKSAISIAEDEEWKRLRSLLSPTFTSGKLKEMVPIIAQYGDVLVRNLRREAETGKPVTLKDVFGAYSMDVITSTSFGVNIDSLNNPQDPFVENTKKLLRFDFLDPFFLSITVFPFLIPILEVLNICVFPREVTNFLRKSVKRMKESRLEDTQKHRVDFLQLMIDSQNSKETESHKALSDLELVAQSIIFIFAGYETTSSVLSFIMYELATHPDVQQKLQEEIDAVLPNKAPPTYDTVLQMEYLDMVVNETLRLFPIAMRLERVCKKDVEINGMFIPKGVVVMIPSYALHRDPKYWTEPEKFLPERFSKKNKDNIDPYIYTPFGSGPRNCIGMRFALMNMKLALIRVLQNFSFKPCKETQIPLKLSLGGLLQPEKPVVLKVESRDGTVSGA

- Activity [1]: 38 nM
- activation at 10 µM [2]: 49%
SMILES: CCCC1(c2ccccc2)c2cc(F)ccc2NC(=O)N1CC(F)(F)F (centres undefined)

- Activity [1]: 71 nM
SMILES: CCC1(c2ccccc2)c2cc(Cl)ccc2NC(=O)N1CC(F)(F)F (single isomer, unassigned; 21A)

- Activity [1]: 17 nM
- remaining at 1 h [3]: 66%
- activation at 10 µM [2]: 53%
SMILES: O=C1Nc2ccc(F)c(F)c2C(CCF)(c2ccc(F)cc2)N1CC(F)(F)F (centres undefined)

- Activity [1]: 141 nM
SMILES: CCC1(c2ccc(F)c(F)c2)c2cc(Cl)ccc2NC(=O)N1CC(F)(F)F (centres undefined)

- activation at 10 µM [2]: 74%
SMILES: CCC1(c2ccccc2)c2cc(F)ccc2NC(=O)N1CC(F)(F)F (single isomer, unassigned; 35B) [listing 1 of 2 here]

- Activity [1]: 879 nM
SMILES: CCCC1(c2ccc(OC)cc2)c2cc(Cl)ccc2NC(=O)N1CC(F)(F)F (centres undefined)

- Activity [1]: 87 nM
SMILES: C=CCC1(c2ccccc2)c2cc(Cl)ccc2NC(=O)N1CC(F)(F)F (centres undefined)

- Activation [4]: 63%
SMILES: CCC1(c2ccccc2)c2cc(F)ccc2NC(=O)N1CC(F)(F)F (single isomer, unassigned; 35A) [listing 1 of 2 here]

- Activity [1]: 3880 nM
SMILES: CCC1(c2ccccc2)c2cc(Cl)ccc2NC(=O)N1CC(F)(F)F (single isomer, unassigned; 21B)

- Activity [1]: 1320 nM
SMILES: CCCC1(c2ccc(F)cc2)c2cc(Cl)ccc2NC(=O)N1CC(F)(F)F (single isomer, unassigned; 24B)

- Activity [1]: 1830 nM
SMILES: CCC1(c2ccc(F)cc2)c2c(ccc(F)c2F)N(Cc2c(C)noc2C)C(=O)N1CC(F)(F)F (centres undefined)

- Activity [1]: 132 nM
- activation at 10 µM [2]: 61%
SMILES: CCC1(c2ccccc2)c2c(ccc(Cl)c2F)NC(=O)N1CC(F)(F)F (centres undefined)

- Activity [1]: 60 nM
SMILES: O=C1Nc2ccc(Cl)cc2C(CC(F)F)(c2ccc(F)cc2)N1CC(F)(F)F (single isomer, unassigned; 31A)

- Activity [1]: 161 nM
SMILES: CCCC1(c2cccc(N3CCOCC3)c2)c2cc(Cl)ccc2NC(=O)N1CC(F)(F)F (centres undefined)

- Activity [1]: 61 nM
- Activity [5]: 239 nM
SMILES: CC[C@]1(c2ccc(F)cc2)c2cc(Cl)ccc2NC(=O)N1CC(F)(F)F

- Activity [1]: 469 nM
SMILES: O=C1Nc2ccc(Cl)cc2C(CC(F)F)(c2ccc(F)cc2)N1CC(F)(F)F (single isomer, unassigned; 31B)

- Activity [1]: 25 nM
SMILES: CCCC1(c2ccc(F)cc2)c2cc(Cl)ccc2NC(=O)N1CC(F)(F)F (single isomer, unassigned; 24A)

- Activity [1]: 6 nM
- activation at 10 µM [2]: 73%
SMILES: CCCC1(c2ccc(F)cc2)c2c(ccc(F)c2F)NC(=O)N1CC(F)(F)F (centres undefined)

- Activity [1]: 111 nM
SMILES: CCCCC1(C2CC2)c2cc(Cl)ccc2NC(=O)N1CC(F)(F)F (centres undefined)

- Activity [1]: 111 nM
- activation at 10 µM [2]: 83%
SMILES: CCC1(c2ccccc2)c2c(F)cccc2NC(=O)N1CC(F)(F)F (centres undefined)

- Activity [1]: 290 nM
SMILES: N#CC1(c2ccc(F)cc2)c2c(ccc(F)c2F)NC(=O)N1CC(F)(F)F (centres undefined)

- Activity [1]: 16 nM
- remaining at 1 h [3]: < 1%
- activation at 10 µM [2]: 52%
SMILES: CCC1(c2ccc(F)cc2)c2c(ccc(F)c2F)NC(=O)N1CC(F)(F)F (centres undefined)

- activation at 10 µM [2]: 48%
SMILES: CCC1(c2ccccc2)c2c(ccc(F)c2F)NC(=O)N1CC(F)(F)F (single isomer, unassigned) [listing 1 of 2 here]

- Activity [1]: 14 nM
- Activity [5]: 590 nM
SMILES: N#Cc1ccc([C@@]2(C3CC3)c3cc(Cl)ccc3NC(=O)N2CC(F)(F)F)cc1

- Activity [1]: 905 nM
SMILES: O=C1Nc2ccc(Cl)cc2C(CCF)(c2ccc(F)cc2)N1CC(F)(F)F (single isomer, unassigned; 30B)

- fraction unbound [6]: 0.021
- clearance [7]: 55 mL/min/kg
- half-life [8]: 96 min
- Activity [1]: 14 nM
- remaining at 1 h [3]: 68%
- inhibition (INH) [9]: tde
- Vd [10]: 6.7 L/kg
- clearance [11]: 10.5 mL/min/kg
- half-life [12]: 354 min
- Vd [13]: 3.6 L/kg
- bioavailability [14]: 15%
- clearance [15]: 23 mL/min/kg
- half-life [16]: 348 min
- Vd [17]: 9.8 L/kg
- bioavailability [18]: 15%
- fraction unbound [23]: 0.015
- activation at 10 µM [2]: 35%
- Ratio [24]: 1.5
- Ratio [25]: 1.2
SMILES: O=C1Nc2ccc(F)c(F)c2C(CC(F)F)(c2ccc(F)cc2)N1CC(F)(F)F (centres undefined)
- inhibition in vivo at 10 mg/kg [19]: 70%
- Activity [20]: Active
- Activity [21]: Active
- Activity [22]: Active

- Activity [1]: 3090 nM
SMILES: O=C1Nc2ccc(F)c(F)c2C(CCO)(c2ccc(F)cc2)N1CC(F)(F)F (centres undefined)

- Activity [1]: 447 nM
SMILES: CCC(C)C1(C2CC2)c2cc(Cl)ccc2NC(=O)N1CC(F)(F)F (centres undefined)

- Activity [1]: 171 nM
SMILES: CCCC1(c2cccc(OC)c2)c2cc(Cl)ccc2NC(=O)N1CC(F)(F)F (centres undefined)

- Activity [1]: 62 nM
SMILES: CCCC1(c2cccc(-c3nccs3)c2)c2cc(Cl)ccc2NC(=O)N1CC(F)(F)F (centres undefined)

- Activity [1]: 318 nM
SMILES: CCCC1(c2cccc(-c3ccnn3C)c2)c2cc(Cl)ccc2NC(=O)N1CC(F)(F)F (centres undefined)

- Activity [1]: 53 nM
- activation at 10 µM [2]: 70%
SMILES: CCC1(c2ccc(F)cc2)c2c(ccc(F)c2F)N(CCOC)C(=O)N1CC(F)(F)F (centres undefined)

- Activity [1]: 42 nM
SMILES: O=C1Nc2ccc(Cl)cc2C(CCF)(c2ccc(F)cc2)N1CC(F)(F)F (single isomer, unassigned; 30A)

- Activity [1]: 20 nM
SMILES: CCC1(c2ccccc2)c2c(ccc(F)c2F)NC(=O)N1CC(F)(F)F (single isomer, unassigned) [listing 2 of 2 here]

- Activity [1]: 50 nM
SMILES: CCC1(c2ccccc2)c2cc(F)ccc2NC(=O)N1CC(F)(F)F (single isomer, unassigned; 35A) [listing 2 of 2 here]

- Activity [1]: 847 nM
- Activity [5]: 2170 nM
SMILES: CCC1(c2ccccc2)c2cc(Cl)ccc2NC(=O)N1C (centres undefined)

- Activity [1]: 3740 nM
SMILES: CCC1(c2ccccc2)c2cc(F)ccc2NC(=O)N1CC(F)(F)F (single isomer, unassigned; 35B) [listing 2 of 2 here]

- Activity [1]: 2040 nM
SMILES: CCC1(c2ccccc2)c2c(ccc(F)c2F)NC(=O)N1CC(F)(F)F (stereo in doubt; 36B)

- Activity [1]: 757 nM
- activation at 10 µM [2]: 44%
SMILES: CC(C)(C)C1(c2ccccc2)c2cc(F)ccc2NC(=O)N1CC(F)(F)F (centres undefined)

- Activity [1]: 657 nM
- activation at 10 µM [2]: 91%
SMILES: CCC1(c2ccccc2)c2c(F)ccc(F)c2NC(=O)N1CC(F)(F)F (centres undefined)

- Activity [1]: 73 nM
SMILES: CCCC1(c2cccc(Oc3ccccn3)c2)c2cc(Cl)ccc2NC(=O)N1CC(F)(F)F (centres undefined)

- Activity [1]: 25 nM
- activation at 10 µM [2]: 58%
SMILES: CCC1(c2ccc(F)cc2)c2cc(F)ccc2NC(=O)N1CC(F)(F)F (centres undefined)
